ChEMBL document CHEMBL3244146, “Pyranenamines: a new series of antiallergic compounds” (1979)

What was measured:
Rattus norvegicus [1] = assay: Antiallergic activity in rat assessed as inhibition of egg albumin-induced passive cutaneous anaphylaxis at 10 mg/kg, iv treated for 30 secs followed by egg albumin-challenge measured after 30 mins relative to control; type: functional; settings: 0.5 h
Rattus norvegicus [2] = assay: Antiallergic activity in rat assessed as inhibition of egg albumin-induced passive cutaneous anaphylaxis at 5 mg/kg, iv treated for 30 secs followed by egg albumin-challenge measured after 30 mins relative to control; type: functional; settings: 0.5 h
Rattus norvegicus [3] = assay: Antiallergic activity in po dosed rat assessed as inhibition of egg albumin-induced passive cutaneous anaphylaxis treated for 15 mins followed by egg albumin-challenge measured after 30 mins; type: functional; settings: read-out: ID50 (the source's name)
How it was run: (§1)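 Oral PCA in rats: intradermal antiserum at four back sites (dose giving ~12×12 mm wheal), compound po 48 h later, 15 min before iv challenge with 0.5 mL saline containing 5 mg Evans blue plus 5 mg egg albumin; skin bluing read 30 min after challenge on two axes per wheal; six rats per dose versus ≥6 vehicle controls; percent inhibition from mean wheal size, one-sided t test.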

Rattus norvegicus [4] = assay: Antiallergic activity in iv dosed rat assessed as inhibition of egg albumin-induced passive cutaneous anaphylaxis treated for 30 secs followed by egg albumin-challenge measured after 30 mins; type: functional; settings: 0.5 h, read-out: ID50 (the source's name)
Rattus norvegicus [5] = assay: Antiallergic activity in rat assessed as inhibition of egg albumin-induced passive cutaneous anaphylaxis at 25 mg/kg, po treated for 15 mins followed by egg albumin-challenge measured after 30 mins relative to control; type: functional; how it was run: as §1
[6] = Antiallergic activity in passively sensitized rhesus monkey lungs assessed as inhibition of antigen-induced slow reacting substance of anaphylaxis release at 1 x 10^-4 M relative to control; type: functional, Macaca mulatta, Lung
How it was run: (§2)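 Passively sensitized fragmented lung from a young adult male rhesus monkey, challenged with IgE-antihuman IgE; histamine release measured fluorometrically and SRS-A estimated by guinea pig ileum bioassay; inhibition relative to control; replicates given as number of separate lung preparations.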

[7] = Antiallergic activity in passively sensitized rhesus monkey lungs assessed as inhibition of antigen-induced histamine release at 1 x 10^-4 M by fluorometric analysis relative to control; type: functional, Macaca mulatta, Lung; how it was run: as §2
[8] = Antiallergic activity in passively sensitized rhesus monkey lungs assessed as inhibition of antigen-induced histamine release at 1 x 10^-5 M by fluorometric analysis relative to control; type: functional, Macaca mulatta, Lung; how it was run: as §2
[9] = Antiallergic activity in passively sensitized rhesus monkey lungs assessed as inhibition of antigen-induced slow reacting substance of anaphylaxis release at 1 x 10^-5 M relative to control; type: functional, Macaca mulatta, Lung; how it was run: as §2

CC(=O)C1=C(O)/C(=C(\C)Nc2ccccc2)C(=O)OC1=O
inhibition in vivo at 10 mg/kg (Rattus norvegicus [1]): 76%

CC(=O)C1=C(O)/C(=C(\C)Nc2ccccc2Cl)C(=O)OC1=O
inhibition in vivo at 10 mg/kg (Rattus norvegicus [1]): 36%

CC(=O)C1=C(O)/C(=C(\C)Nc2cccc(Cl)c2)C(=O)OC1=O
inhibition in vivo at 10 mg/kg (Rattus norvegicus [1]): 74%

CC(=O)C1=C(O)/C(=C(\C)Nc2ccc(Cl)cc2)C(=O)OC1=O
inhibition in vivo at 10 mg/kg (Rattus norvegicus [1]): 84%

CC(=O)C1=C(O)/C(=C(\C)Nc2ccc(F)cc2)C(=O)OC1=O
inhibition in vivo at 10 mg/kg (Rattus norvegicus [1]): 54%

CC(=O)C1=C(O)/C(=C(\C)Nc2ccc([N+](=O)[O-])cc2)C(=O)OC1=O
inhibition in vivo at 10 mg/kg (Rattus norvegicus [1]): 17%

CCOC(=O)c1ccccc1N/C(C)=C1\C(=O)OC(=O)C(C(C)=O)=C1O
inhibition in vivo at 5 mg/kg (Rattus norvegicus [2]): 18%

COC(=O)c1ccc(N/C(C)=C2\C(=O)OC(=O)C(C(C)=O)=C2O)cc1
inhibition in vivo at 5 mg/kg (Rattus norvegicus [2]): 6%

CC(=O)C1=C(O)/C(=C(\C)Nc2ccc(C)cc2)C(=O)OC1=O
inhibition in vivo at 10 mg/kg (Rattus norvegicus [1]): 33%

COc1ccc(N/C(C)=C2\C(=O)OC(=O)C(C(C)=O)=C2O)cc1
inhibition in vivo at 5 mg/kg (Rattus norvegicus [2]): 27%

CC(=O)Nc1ccc(N/C(C)=C2\C(=O)OC(=O)C(C(C)=O)=C2O)cc1
inhibition in vivo at 5 mg/kg (Rattus norvegicus [2]): 19%

CC(=O)C1=C(O)/C(=C(\C)Nc2cc(N)cc(N)c2)C(=O)OC1=O
ED50 (Rattus norvegicus [3]): 0.9 mg/kg
ED50 (Rattus norvegicus [4]): 0.5 mg/kg

CC(=O)C1=C(O)/C(=C(\C)Nc2cccc(NC(=O)C(=O)C(=O)O)c2)C(=O)OC1=O
inhibition in vivo at 25 mg/kg (Rattus norvegicus [5]): 21%
ED50 (Rattus norvegicus [4]): 0.03 mg/kg

CC(=O)C1=C(O)/C(=C(\C)Nc2cccc(NC(=O)C(O)CO)c2)C(=O)OC1=O (stereo not drawn)
inhibition in vivo at 25 mg/kg (Rattus norvegicus [5]): 55%
ED50 (Rattus norvegicus [4]): 0.05 mg/kg

CC(=O)C1=C(O)/C(=C(\C)Nc2ccc(Cl)c(Cl)c2)C(=O)OC1=O
inhibition in vivo at 10 mg/kg (Rattus norvegicus [1]): 10%

CC(=O)Nc1cc(O)cc(N/C(C)=C2\C(=O)OC(=O)C(C(C)=O)=C2O)c1
inhibition (INH) [6]: 22%
inhibition in vivo at 25 mg/kg (Rattus norvegicus [5]): 2%
inhibition (INH) [7]: 57%
inhibition (INH) [8]: 17%
inhibition (INH) [9]: 6%
ED50 (Rattus norvegicus [4]): 0.02 mg/kg

CC(=O)Nc1cc(N)cc(N/C(C)=C2\C(=O)OC(=O)C(C(C)=O)=C2O)c1
inhibition (INH) [6]: 8%
inhibition in vivo at 25 mg/kg (Rattus norvegicus [5]): 11%
inhibition (INH) [7]: 17%
ED50 (Rattus norvegicus [4]): 0.1 mg/kg

CCCC(=O)Nc1cc(NC(=O)CCC)cc(N/C(C)=C2\C(=O)OC(=O)C(C(C)=O)=C2O)c1
inhibition in vivo at 25 mg/kg (Rattus norvegicus [5]): 7%
ED50 (Rattus norvegicus [4]): 0.05 mg/kg

CCOC(=O)Nc1cc(NC(=O)OCC)cc(N/C(C)=C2\C(=O)OC(=O)C(C(C)=O)=C2O)c1
inhibition in vivo at 25 mg/kg (Rattus norvegicus [5]): -18%
ED50 (Rattus norvegicus [4]): 0.25 mg/kg

CCOC(=O)C(=O)Nc1cc(NC(=O)C(=O)OCC)cc(N/C(C)=C2\C(=O)OC(=O)C(C(C)=O)=C2O)c1
ED50 (Rattus norvegicus [3]): 6.5 mg/kg
ED50 (Rattus norvegicus [4]): 0.03 mg/kg

CC(=O)C1=C(O)/C(=C(\C)Nc2cc(NC(=O)C(=O)O)cc(NC(=O)C(=O)O)c2)C(=O)OC1=O
ED50 (Rattus norvegicus [3]): 19 mg/kg
ED50 (Rattus norvegicus [4]): 0.05 mg/kg

CC(=O)C1=C(O)/C(=C(\C)Nc2cc(O)c(O)c(O)c2)C(=O)OC1=O
inhibition in vivo at 25 mg/kg (Rattus norvegicus [5]): -3%
ED50 (Rattus norvegicus [4]): 0.4 mg/kg

CC(=O)C1=C(O)/C(=C(\C)Nc2c(Cl)cccc2Cl)C(=O)OC1=O
inhibition in vivo at 10 mg/kg (Rattus norvegicus [1]): 3%

CC(=O)C1=C(O)/C(=C(\C)Nc2cc(O)ccc2N)C(=O)OC1=O
inhibition in vivo at 5 mg/kg (Rattus norvegicus [2]): 47%

COc1ccc(N(C)/C(C)=C2\C(=O)OC(=O)C(C(C)=O)=C2O)cc1
inhibition in vivo at 5 mg/kg (Rattus norvegicus [2]): 37%

CC(=O)C1=C(O)/C(=C(\C)N(C)c2ccc(O)cc2)C(=O)OC1=O
inhibition in vivo at 5 mg/kg (Rattus norvegicus [2]): 42%

CC(=O)C1=C(O)/C(=C(\C)N)C(=O)OC1=O
inhibition in vivo at 5 mg/kg (Rattus norvegicus [2]): 17%

CCC(=O)c1c(O)oc(=O)c(C(=O)CC)c1O
inhibition in vivo at 10 mg/kg (Rattus norvegicus [1]): 39%

CCCC(=O)c1c(O)oc(=O)c(C(=O)CCC)c1O
inhibition in vivo at 10 mg/kg (Rattus norvegicus [1]): 3%

CCCCC(=O)c1c(O)oc(=O)c(C(=O)CCCC)c1O
inhibition in vivo at 10 mg/kg (Rattus norvegicus [1]): 69%

CC(C)CC(=O)c1c(O)oc(=O)c(C(=O)CC(C)C)c1O
inhibition in vivo at 10 mg/kg (Rattus norvegicus [1]): 23%

CCCCCCC(=O)c1c(O)oc(=O)c(C(=O)CCCCCC)c1O
inhibition in vivo at 10 mg/kg (Rattus norvegicus [1]): 27%
